No end group written: not given here.
Assays:
[1] = tested on: rats (mechanical hyperalgesia induced by Carr.); test: Randall–Selitto test, carrageenan inflammatory pain, peptide given i.d.; type: in vivo, Sprague–Dawley rat
Procedure, shortened: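 SD rats (180–220 g) received Carr. (1%, 5 μL) i.d. into the right hindpaw after baseline PWT. Test compound was given i.d. in 5 μL at the inflamed site 1.5 h after Carr. PWT was measured 2 h after dosing. AUC (g·min) was calculated per rat, and ΔPWT = PWT(post-drug) − PWT(pre-drug). Saline was the control. Dosing was blinded; mean ± SEM.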

rats (cold pain) = test: Cold plantar test; type: in vivo, rat; details: i.d. 1200 ng/kg, 5 μL; n = 5
rats (thermal pain) = test: Thermal laser test of hot pain; type: in vivo, rat; details: i.d. 1200 ng/kg, 5 μL; laser 52.5 ± 0.5 °C; n = 5
TRPC1 and TRPC6 = details: MS channels in DRG neurons; ref [27]; cited from earlier work
Piezo1/Piezo2 channel = details: ref [63], [64]; cited from earlier work
[2] = tested on: stretch-activated cationic currents in mammalian astrocytes, cardiomyocytes, and the central nervous system; details: ref [23], [24], [25], [26]; cited from earlier work
[3] = tested on: rats (mechanical hyperalgesia and neuropathic pain); details: ref [1], [27]; cited from earlier work
[4] = tested on: rats (analgesic tolerance, CCI); test: Chronic analgesic tolerance in CCI neuropathic pain; type: in vivo, rat
[5] = tested on: mice (conditioned place preference); test: Conditioned place preference; type: in vivo, mouse; details: s.c.; morphine 10 mg/kg; P10581 2 μg/kg, 100 μL; n = 5
Procedure, shortened: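 Two-chamber boxes (20 × 20 × 20 cm), one with vertical black-white stripes and one with horizontal stripes. Conditioning training was repeated for 4 days. On Day 5, 24 h after the final dose, mice were placed in the central chamber with free access to both chambers for 15 min. Score = time on the drug-paired side postconditioning minus preconditioning. Dosing was blinded.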

TRPV4 channel [6] = test: Analgesia in homozygous Trpv4−/− mice, CFA pain; type: in vivo, mouse; details: 5 mg/kg, 2 h or 3 h post-injection; n = 4–5
TRPV4 channel [7] = test: Whole-cell patch clamp, GSK101-evoked TRPV4 currents in HEK293; type: cell-based; details: GSK101 0.3 μmol/L, extracellular; ∼25 °C
Procedure, shortened: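 HEK293 cells were transiently transfected with TRPV4 by lipofection. Whole-cell voltage clamp was performed 24 h after transfection at ~25 °C; currents were filtered at 2 kHz and digitized at 10 kHz. Current was evoked by the TRPV4 activator GSK101, with GSK219 as the selective inhibitor. Test compound stock was freshly diluted in normal saline.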

GsMTx4 (GCLEFWWKCNPNDDKCCRPKLKCSKLFKLCNFSF; ends and bridges not checked; cysteine pairing not given here; UniProt Q7YT39 47-80, looked up)
effect on PWT at low dose ([1]; i.d. 0.6 μg/kg, 5 μL, n = 6): only a mild impact on PWT | IC50 for anti-hyperalgesic effect (ΔPWT) ([1]; i.d., 2 h after injection, Hill equation fit, n = 5 per group, mean ± SEM): 689.3 ± 21.5 ng/kg | dose dependence of analgesic effect ([1]; i.d., Fig. 1G): dose-dependent | effect on PWL, cold pain (rats (cold pain)): neither P10581 nor GsMTx4 at 1200 ng/kg (i.d. 5 μL) affected PWL following cold stimulus | effect on paw withdrawal latency (PWL), hot pain (rats (thermal pain)): did not change their PWL when compared to the saline group | channel sensitivity to GsMTx4 (TRPC1 and TRPC6): GsMTx4-sensitive | channel sensitivity to GsMTx4 (Piezo1/Piezo2 channel): sensitive to GsMTx4 | inhibition of stretch-activated cationic currents [2]: inhibit stretch-activated cationic currents | reduction of mechanical hyperalgesia and neuropathic pain [3]: reduce mechanical hyperalgesia and neuropathic pain in rats

CN1CC[C@]23c4c5ccc(O)c4O[C@H]2[C@@H](O)C=C[C@H]3[C@H]1C5 [morphine]
loss of anti-hyperalgesic effect on repeated injection ([4]; i.d. 5 mg/kg twice a day, CCI): completely lost its anti-hyperalgesic effect from Day 4 | chronic tolerance after repeated injections ([4]; i.d. twice a day, 9 days, from Day 8 after CCI, morphine 5 mg/kg, P10581 8 μg/kg): time-dependent decrease in PWT | CPP preference score [5]: significantly increased CPP scores | anti-hyperalgesic effect of morphine in WT vs. Trpv4-deficient mice (TRPV4 channel [6]): equally effective in the anti-hyperalgesic effects among wild-type and Trpv4-deficient mice

CC(C)C[C@H](NC(=O)c1cc2ccccc2s1)C(=O)N1CCN(C(=O)[C@H](CO)NS(=O)(=O)c2ccc(Cl)cc2Cl)CC1 [GSK101]
activation of TRPV4 current (TRPV4 channel [7]): robust increase in the currents
